The values that follow come from the array DNA melting data of Ke et al. (doi:10.1101/2024.01.08.574731).

Data set [1] can be described thus: folding enthalpy; higher = less favourable; fluorescence melt of hairpins on a sequencing array, two-state fit. As to conditions: sodium 0.088 M. The method in brief: (§1)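 Hairpins were imaged by Cy3 fluorescence on a sequenced MiSeq flow cell with annealed Cy3 and quencher oligos, in 50 mM Na-HEPES pH 8.0, 25 mM NaCl, in 2.5 °C steps up to 60 °C. Bootstrapped two-state fits of normalised signals gave melting temperature and folding enthalpy. Four replicates were combined by inverse variance, and fitted temperatures were raised by 9.35 °C to match UV melts.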

Data set [2] is described as follows: melting temperature; fluorescence melt of hairpins on a sequencing array, two-state fit, raised by 9.35 °C to match UV melts. The following applies: sodium 0.088 M. The method in brief: as §1

As for GCTCAACGAAAGTTTAGC (((.(((....))).))), the folding enthalpy in data set [1] was -28.2 kcal/mol. In addition, the Tm in data set [2] worked out at 44.5 °C.
In the case of GCTCAAGGAAACCTGAGC (((((.(....).))))), the folding enthalpy in data set [1] was -35.4 kcal/mol. Moreover, the Tm in data set [2] was found to be 46.9 °C.
In the same order, the values of GCTCACACGAAAGTGAGC (((..(((....)))))) are -32 kcal/mol and 60.5 °C.
Take GCTCACGAAAGTGAAAGC ((((((....)))..))): the folding enthalpy in data set [1] is -21 kcal/mol. In addition, in data set [2], the Tm worked out at 48.9 °C.
In the same order, the values of GCTCACGAAAGTGAAGC ((((((....))).))) are -29 kcal/mol and 56 °C.
In the same order, the values of GCTCACGAAAGTGGGAGC ((((((....)))..))) are -20.1 kcal/mol and 49.9 °C.
In the same order, the values of GCTCACGAAAGTGTAAGC ((((((....)))..))) are -19 kcal/mol and 45.4 °C.
With GCTCACGAAAGTGTAGC ((((((....))).))), the folding enthalpy in data set [1] was -24.6 kcal/mol. Besides, in data set [2], the Tm came out at 51.5 °C.
In the same order, the values of GCTCACGGAAACGCAAGC (((..((....))..))) are -8.31 kcal/mol and 26.8 °C.
In the same order, the values of GCTCAGAAATGAGC (((((....))))) are -26.8 kcal/mol and 55.4 °C.
In the same order, the values of GCTCAGACGAAAGTCAGC (((..(((....)))))) are -15.5 kcal/mol and 41 °C.
In the case of GCTCAGCGAAAGCCGAGC ((((.((....)).)))), the folding enthalpy in data set [1] is -28.1 kcal/mol. For the same sequence, the Tm in data set [2] was 63.5 °C.
In the same order, the values of GCTCAGCGAAAGCTAGGC ((..(((....)))..)) are -15.5 kcal/mol and 44.5 °C.
GCTCAGCGAAAGCTGCGC ((.((((....)))).)): the folding enthalpy in data set [1] was -24.8 kcal/mol. For the same sequence, the Tm in data set [2] came out at 59.9 °C.
Consider GCTCAGCGAAAGCTTGGC ((..(((....)))..)), for which the folding enthalpy in data set [1] is -18.8 kcal/mol. Further, the Tm in data set [2] amounted to 39.7 °C.
In the same order, the values of GCTCAGGCGAAAGCCAGC (((..(((....)))))) are -12.6 kcal/mol and 42.8 °C.
Turning to GCTCAGGGAAACCCAAGC (((..((....))..))), in data set [1], the folding enthalpy was -12.9 kcal/mol. Also, the Tm in data set [2] is 33.3 °C.
In the same order, the values of GCTCAGGGAAACCTAAGC (((.(((....))).))) are -20.6 kcal/mol and 34.1 °C.
In the same order, the values of GCTCAGGGAAACTTGAGC (((((.(....).))))) are -33.3 kcal/mol and 48.7 °C.
In the same order, the values of GCTCATCCGAAAGGAAGC (((..(((....)))))) are -11.2 kcal/mol and 29.8 °C.
For the sequence GCTCATCGAAAGATAGC (((.(((....)))))), the folding enthalpy in data set [1] is -26.3 kcal/mol. Moreover, the Tm in data set [2] worked out at 42.3 °C.
In the same order, the values of GCTCATCGAAAGATCAGC (((.(((....))).))) are -29.6 kcal/mol and 34.7 °C.
In the same order, the values of GCTCATGGAAACACGAGC ((((.((....)).)))) are -38.1 kcal/mol and 42.6 °C.
As to GCTCATGGAAACATGAAC (.(((((....))))).), the folding enthalpy in data set [1] is -18.3 kcal/mol. The Tm in data set [2] turned out to be 35.7 °C.
As to GCTCATGGAAACATGAGC (((((((....))))))), the folding enthalpy in data set [1] was -33 kcal/mol. Further, the Tm in data set [2] amounted to 67.6 °C.
In the same order, the values of GCTCCAGAAATGGAGC ((((((....)))))) are -32 kcal/mol and 65.8 °C.
Turning to GCTCCAGGAAACTAGAGC ((((.((....)).)))), the folding enthalpy in data set [1] is -25.4 kcal/mol. The Tm in data set [2] came to 36.5 °C.
In the same order, the values of GCTCCATCGAAAGATAGC (((..(((....)))))) are -10.7 kcal/mol and 24.6 °C.
For the sequence GCTCCCGAAAGGGACAGC ((((((....)))..))), in data set [1], the folding enthalpy was -12.6 kcal/mol. In addition, in data set [2], the Tm is 44.7 °C.
Take GCTCCCGAAAGGGGAAGC ((((((....)))..))): in data set [1], the folding enthalpy was -19.2 kcal/mol. Moreover, the Tm in data set [2] was found to be 50 °C.
In the same order, the values of GCTCCCGAAAGGGGTAGC ((((((....)))..))) are -18.1 kcal/mol and 48.7 °C.
In the case of GCTCCGCGAAAGCAAAGC (((..((....))..))), in data set [1], the folding enthalpy was -11 kcal/mol. In addition, the Tm in data set [2] came to 31.5 °C.
With GCTCCGCGAAAGCCAAGC (((..((....))..))), the folding enthalpy in data set [1] is -8.28 kcal/mol. In addition, the Tm in data set [2] is 26.1 °C.
In the same order, the values of GCTCCGCGAAAGCGAGC (((.(((....)))))) are -20.6 kcal/mol and 61.7 °C.
For GCTCCGCGAAAGCGTCGC ((..(((....)))..)), in data set [1], the folding enthalpy is -15.9 kcal/mol. Further, in data set [2], the Tm was 35.2 °C.
As for GCTCCGCGAAAGCGTGGC ((..(((....)))..)), the folding enthalpy in data set [1] was -15.7 kcal/mol. For the same sequence, the Tm in data set [2] worked out at 50.1 °C.
GCTCCGCGAAAGCGTTGC ((..(((....)))..)): in data set [1], the folding enthalpy was -14.2 kcal/mol. The Tm in data set [2] was determined as 40.4 °C.
In the same order, the values of GCTCCGCGAAAGCTGTGC ((.(.((....)).).)) are -14.9 kcal/mol and 41.2 °C.
In the same order, the values of GCTCCGGGAAACCAGAGC ((((.((....)).)))) are -31.9 kcal/mol and 47 °C.
For GCTCCGGGAAACTGGAGC (((((.(....).))))), the folding enthalpy in data set [1] is -45.7 kcal/mol. Moreover, in data set [2], the Tm is 60.1 °C.
Turning to GCTCCGGGAAACTGGGGC ((.((.(....).)).)), the folding enthalpy in data set [1] was -33.9 kcal/mol. Besides, in data set [2], the Tm stood at 48.1 °C.
In the same order, the values of GCTCGAGGAAACTTGAGC ((((.((....)).)))) are -37.8 kcal/mol and 50.8 °C.
In the same order, the values of GCTCGCGAAAGCGGCAGC ((((((....)))..))) are -12.2 kcal/mol and 48.9 °C.
GCTCGCTCGAAAGAGAGC (((..(((....)))))): in data set [1], the folding enthalpy is -20.8 kcal/mol. Moreover, the Tm in data set [2] worked out at 48.6 °C.
In the same order, the values of GCTCGGACGAAAGTCAGC (((..(((....)))))) are -12.3 kcal/mol and 39.1 °C.
In the same order, the values of GCTCGGCGAAAGCACAGC (((..((....))..))) are -12.2 kcal/mol and 51.2 °C.
For the sequence GCTCGGCGAAAGCATAGC (((..((....))..))), the folding enthalpy in data set [1] was -12.3 kcal/mol. For the same sequence, in data set [2], the Tm was 44 °C.
In the same order, the values of GCTCGGCGAAAGCCAGGC ((..(((....)))..)) are -12.6 kcal/mol and 58.8 °C.
In the same order, the values of GCTCGGCGAAAGCCTCGC ((..(((....)))..)) are -14.4 kcal/mol and 48.7 °C.
On to GCTCGGCGAAAGCGAAGC (((..((....))..))), for which, in data set [1], the folding enthalpy is -13.1 kcal/mol. Besides, the Tm in data set [2] came out at 47.2 °C.
Turning to GCTCGGCGAAAGCGGCGC ((.(.((....)).).)), in data set [1], the folding enthalpy was -15.8 kcal/mol. Besides, in data set [2], the Tm worked out at 54 °C.
In the same order, the values of GCTCGGCGAAAGCTGGGC ((.(.((....)).).)) are -26.2 kcal/mol and 60.9 °C.
Take GCTCGGGGAAACTCGAGC (((((.(....).))))): the folding enthalpy in data set [1] is -44.2 kcal/mol. For the same sequence, the Tm in data set [2] is 58.5 °C.
In the same order, the values of GCTCGTGGAAACGTGAGC ((((..(....)..)))) are -21.3 kcal/mol and 46.2 °C.
In the same order, the values of GCTCTACCGAAAGGTAGC (((..(((....)))))) are -9.29 kcal/mol and 31.3 °C.
In the same order, the values of GCTCTACGAAAGTAAGC (((.(((....)))))) are -18.8 kcal/mol and 38.7 °C.
Consider GCTCTACGAAAGTATAGC (((.(((....))).))), for which the folding enthalpy in data set [1] is -29.7 kcal/mol. Besides, the Tm in data set [2] came out at 42.5 °C.
As to GCTCTAGGAAACTAGAAC (.(((((....))))).), the folding enthalpy in data set [1] is -14.2 kcal/mol. In addition, in data set [2], the Tm turned out to be 29.7 °C.
Turning to GCTCTAGGAAACTAGGGC ((.((((....)))).)), in data set [1], the folding enthalpy was -32.7 kcal/mol. The Tm in data set [2] worked out at 47.1 °C.
With GCTCTCCGAAAGGACAGC (((.(((....))).))), in data set [1], the folding enthalpy is -25.9 kcal/mol. Also, the Tm in data set [2] was found to be 41.3 °C.
In the same order, the values of GCTCTCGAAAGAGGGAGC ((((((....)))..))) are -21.8 kcal/mol and 45.5 °C.
In the same order, the values of GCTCTCGAAAGAGTCAGC ((((((....)))..))) are -14.7 kcal/mol and 32.9 °C.
Turning to GCTCTCGAAAGAGTTAGC ((((((....)))..))), the folding enthalpy in data set [1] was -21.8 kcal/mol. Also, in data set [2], the Tm was found to be 35.3 °C.
GCTCTCGCGAAAGCGAGC (((..(((....)))))): in data set [1], the folding enthalpy was -4.57 kcal/mol. Moreover, in data set [2], the Tm was determined as 38.3 °C.
Take GCTCTGCGAAAGCAAGGC ((..(((....)))..)): the folding enthalpy in data set [1] was -17.7 kcal/mol. For the same sequence, in data set [2], the Tm was determined as 46.9 °C.
In the same order, the values of GCTCTGCGAAAGCATAGC (((.(((....))).))) are -41.8 kcal/mol and 49.8 °C.
In the same order, the values of GCTCTGCGAAAGCGAAGC (((..((....))..))) are -13.6 kcal/mol and 40.8 °C.
For GCTCTGCGAAAGCGGGGC ((.(.((....)).).)), the folding enthalpy in data set [1] was -27.6 kcal/mol. For the same sequence, the Tm in data set [2] worked out at 63.4 °C.
Consider GCTCTGCGAAAGCTCAGC (((..((....))..))), for which, in data set [1], the folding enthalpy is -14.9 kcal/mol. Besides, the Tm in data set [2] is 35.5 °C.
With GCTCTGCGAAAGCTGTGC ((.(.((....)).).)), the folding enthalpy in data set [1] was -21 kcal/mol. Besides, the Tm in data set [2] is 43.6 °C.
With GCTCTGCGAAAGCTTAGC (((..((....))..))), the folding enthalpy in data set [1] was -18.5 kcal/mol. Also, the Tm in data set [2] was 44.2 °C.
In the same order, the values of GCTCTGGGAAACCAGGGC ((.((((....)))).)) are -38 kcal/mol and 54.6 °C.
In the same order, the values of GCTCTTGGAAACAAGAGC (((((((....))))))) are -37.2 kcal/mol and 63.2 °C.
